Data taken from ChEMBL document CHEMBL3091432, “(S)-4-Trimethylsilyl-3-butyn-2-ol as an auxiliary for stereocontrolled synthesis of salinosporamide analogs with modifications at positions C2 and C5” (Bioorg Med Chem Lett, 2013).
Activity calls are given as the source filed them. The calls are words filed in the database; no cut-off is given here.

How the values were obtained:
[1] = target: T1, Proteasome Macropain subunit MB1 (Homo sapiens, UniProt P28074); assay: Inhibition of chymotrypsin like activity of 20S proteasome in HEK293 cells after 24 hrs by microscopic analysis; format: cell-based
T1 sequence (P28074 whole entry): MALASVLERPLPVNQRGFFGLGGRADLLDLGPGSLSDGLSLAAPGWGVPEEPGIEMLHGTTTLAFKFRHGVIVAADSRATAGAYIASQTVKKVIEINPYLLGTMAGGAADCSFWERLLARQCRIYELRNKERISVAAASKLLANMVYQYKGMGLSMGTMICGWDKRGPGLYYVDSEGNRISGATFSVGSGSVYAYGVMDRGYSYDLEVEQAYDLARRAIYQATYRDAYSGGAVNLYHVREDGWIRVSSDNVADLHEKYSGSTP
Method in brief: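 Image-based screen in a stably transfected HEK cell line expressing a GFP-tagged proteasomal substrate. Proteasomal inhibition is read out by cellular fluorescence.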

[2] = target: T1, Proteasome Macropain subunit MB1; assay: Inhibition of chymotrypsin like activity of human 20S proteasome after 1 hr by luminescence assay
[3] = target: T2, Proteasome Macropain subunit MB1 (Homo sapiens) (UniProt P28074); assay: Inhibition of human 20S proteasome beta 5 subunit assessed as cyclized acylated protein adduct formation after <20 mins by ESI-TOF analysis
T2 sequence (whole entry): T1 sequence (P28074 whole entry)
Method in brief: (§1)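 Purified human 20S proteasome (1.4 μM) incubated at 23 °C with a 10-fold molar excess of inhibitor in pH 7.5 buffer (10 mM Tris/HCl, 1 mM EDTA, 1 mM DTT, <1% DMSO) for varying times. Reactions stopped by denaturing quench, desalted on C4 tips, eluted with 70:30:0.1 acetonitrile–water–formic acid, then analysed by mass spectrometry to follow each step of subunit modification.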

[4] = target: T2, Proteasome Macropain subunit MB1 (Homo sapiens); assay: Inhibition of human 20S proteasome beta 5 subunit assessed as cyclized acylated protein adduct formation after <20 mins by FT-MS analysis; method in brief: as §1
[5] = target: T2, Proteasome Macropain subunit MB1 (Homo sapiens); assay: Inhibition of human 20S proteasome beta 5 subunit assessed as non-cyclized product formation after 5 to 10 mins by ESI-TOF analysis; method in brief: as §1
[6] = target: T2, Proteasome Macropain subunit MB1 (Homo sapiens); assay: Inhibition of human 20S proteasome beta 5 subunit assessed as non-cyclized product formation after 5 to 10 mins by FT-MS analysis; method in brief: as §1
[7] = target: T2, Proteasome Macropain subunit MB1 (Homo sapiens); assay: Inhibition of human 20S proteasome beta 5 subunit assessed as hydrolysis of non-cyclized product after 48 hrs by ESI-TOF analysis; method in brief: as §1
[8] = target: T2, Proteasome Macropain subunit MB1 (Homo sapiens); assay: Inhibition of human 20S proteasome beta 5 subunit assessed as hydrolysis of non-cyclized product after 48 hrs by FT-MS analysis; method in brief: as §1
[9] = target: T2, Proteasome Macropain subunit MB1 (Homo sapiens); assay: Inhibition of human 20S proteasome beta 5 subunit assessed as cyclized acylated protein adduct formation after 48 hrs by ESI-TOF analysis; method in brief: as §1
[10] = target: T2, Proteasome Macropain subunit MB1 (Homo sapiens); assay: Inhibition of human 20S proteasome beta 5 subunit assessed as cyclized acylated protein adduct formation after 48 hrs by FT-MS analysis; method in brief: as §1

Compound	IC50 [2] [nM]	EC50 [1] [nM]	inhibition [3]	inhibition [4]	inhibition [5]	inhibition [6]	inhibition [7]	inhibition [8]	inhibition [9]	inhibition [10]
C[C@@]12OC(=O)[C@]1([C@@H](O)C1CCCCC1)NC(=O)[C@@H]2CCCl	23	10	Active	Active	Active	Active	–	–	–	–
C[C@@]12OC(=O)[C@]1([C@@H](O)[C@@H]1C=CCCC1)NC(=O)[C@@H]2CCCl [MARIZOMIB]	22	–	Active	Active	Active	Active	–	–	–	–
C[C@@]12OC(=O)[C@]1([C@@H](O)C1CCCCC1)NC(=O)[C@@H]2CCCCl	50	90	–	–	Active	Active	inactive	inactive	inactive	inactive

The next lines start with results.

IC50 [2] [nM]	Compound	EC50 [1] [nM]	inhibition [3]	inhibition [4]	inhibition [5]	inhibition [6]	inhibition [7]	inhibition [8]	inhibition [9]	inhibition [10]
28	C[C@@]12OC(=O)[C@]1([C@@H](O)C1CC1)NC(=O)[C@@H]2CCCl	360	–	–	–	–	–	–	–	–
500	COC(=O)C[C@H]1C(=O)N[C@@]2([C@@H](O)C3CCCCC3)C(=O)O[C@@]12C	–	–	–	–	–	–	–	–	–
500	C[C@@]12OC(=O)[C@]1([C@@H](O)Cc1ccccc1)NC(=O)[C@@H]2CCCl	332	–	–	–	–	–	–	–	–
330	C[C@@]12OC(=O)[C@]1([C@@H](O)C1CCCCC1)NC(=O)[C@@H]2CC=O	–	–	–	–	–	–	–	–	–
